Rev-RRE block – HIV Rev-RRE protein-RNA interaction inhibition; Rev peptide-RRE RNA binding, FRET; inhibition, % at 8 µM; 97,000 compounds, 0.79% hits; AID 704;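 active means inhibition above the screen-wide mean plus 3 SD, cut at about 35% in these data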;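 further: 0% = median DMSO wells and 100% = median Neomycin B control wells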
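System: Cy5-labelled duplex RRE RNA binding fluorescein-labelled HIV Rev peptide; Signal: fluorescein-to-Cy5 FRET, 480 nm excitation; Also added: labelled Rev peptide; Compound: one concentration, 8 µM nominal; Buffer or medium: HEPES pH 7.5 salt buffer with EDTA; Read-out: % inhibition of FRET ratio versus controls; Schedule: 5 min preincubation and 15 min binding, 25 °C.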
PLK1 kinase inh – PLK1 (human) kinase inhibition | recombinant PLK1 kinase, TR-FRET peptide phosphorylation | inhibition, % at 10 µM | 97,000 compounds, 0.53% hits;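 active means inhibition of 50% or more in the single-concentration screen; inactive means inhibition below 50%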;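 further: 0% = DMSO max control and 100% = H-89 dihydrochloride min control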
Target sequence (P53350 whole entry, looked up): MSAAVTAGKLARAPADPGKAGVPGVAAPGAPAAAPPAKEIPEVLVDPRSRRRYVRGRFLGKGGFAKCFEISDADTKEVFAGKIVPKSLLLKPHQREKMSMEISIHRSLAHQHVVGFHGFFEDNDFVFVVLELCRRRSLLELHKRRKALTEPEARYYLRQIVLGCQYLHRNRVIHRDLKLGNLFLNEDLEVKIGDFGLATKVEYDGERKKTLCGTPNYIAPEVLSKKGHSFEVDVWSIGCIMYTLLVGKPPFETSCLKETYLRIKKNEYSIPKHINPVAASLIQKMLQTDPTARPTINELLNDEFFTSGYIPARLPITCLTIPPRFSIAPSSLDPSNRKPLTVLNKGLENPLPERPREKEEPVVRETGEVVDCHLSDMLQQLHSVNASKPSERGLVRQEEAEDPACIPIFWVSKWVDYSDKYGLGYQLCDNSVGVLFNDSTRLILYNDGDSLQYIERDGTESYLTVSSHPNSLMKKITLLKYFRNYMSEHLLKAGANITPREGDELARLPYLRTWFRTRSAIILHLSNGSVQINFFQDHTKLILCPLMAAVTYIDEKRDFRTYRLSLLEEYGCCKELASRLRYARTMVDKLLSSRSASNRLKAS
EphB4 antag – antagonists of human EphB4-ephrin-B2 interaction | EphB4 LBD / TNYL-RAW-Alexa532 peptide, fluorescence polarization | P54760 | inhibition, % at 7 µM | 97,000 compounds, 0.15% hits;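 active means inhibition above the screen-wide mean inhibition plus 3 SD, cut at about 15% in these data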;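 further: 0% = DMSO wells and 100% = excess unlabeled TNYL-RAW peptide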
PostGolgi yeast – growth inhibition of a yeast mutant, post-Golgi transport screen | inhibition, % at 10 µM | post-Golgi transport phenotypic cell assay | 98,000 compounds, 0.9% hits | AID 739;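 further: yeast cells grown in 1536-well plates; yeast grown about 18 h at 30C before absorbance read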
PLK1 PBD inh – inhibitors of human Plk1 polo box domain binding; P53350; Plk1 PBD phosphopeptide binding, fluorescence polarization; inhibition, %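 (tested at about 20 µM)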; 97,000 compounds, 0.13% hits; AID 693; in the data active means inhibition above about 34%, passing the limit was not always enough
PostGolgi ctrl – inhibits growth of the yeast control strain | efflux-deficient yeast background strain, growth absorbance A615, 16 h | inhibition, % at 10 µM | 98,000 compounds, 5% hits | AID 738
Starred values were filed as active, the others as inactive; x = no result shown; [ ] = dose if it differs, or a comment. A selection: hits, their analogues and other compounds. The true share with any hit is near 6.4%. Unless noted, no stated cut-off is given here; in the data, active means inhibition above about 30%; inactive means the rest.

SMILES | Rev-RRE block | PLK1 kinase inh | EphB4 antag | PostGolgi yeast | PLK1 PBD inh | PostGolgi ctrl
CCCC1C2CN(C(C)=O)CC=C2C(C#N)=C(N)C1(C#N)C#N (centres undefined) | x | x | x | -10 | x | 9
O=C1CC(=O)N(Cc2ccco2)C(=O)N1 | x | x | x | -9 | x | 1
Cn1c(C(=O)OCC(=O)NCc2ccco2)cc2sccc21 | 6 | 15 | 2 | 7 | -23 | 0
O=C(OCC(=O)N1CCN(C(=O)c2ccco2)CC1)c1cc(-c2ccc(F)cc2)nc2ccccc12 | 1 | -4 | -6 | 47* | 5 | 73*
COc1ccc(CCCc2nnc(SCC(=O)Nc3ncc(C)s3)o2)cc1 | 8 | -1 | -2 | 0 | -12 | 43*
COc1ccc(Oc2nnnn2-c2ccccc2)cc1 | 8 | -11 | 6 | x | -16 | x
O=c1oc2ccccc2n1CCc1ccccc1 | 3 | -6 | 6 | 7 | 16 | 19
CCc1ccc2oc(-c3cc(N=Cc4cccc(OC)c4O)ccc3O)nc2c1 | 1 | -10 | -2 | 9 | 23 | 33*
Cc1nc2cc(-c3cccc(F)c3)nn2c(N2CCN(C(=O)c3ccco3)CC2)c1C | 8 | -7 | 8 | 10 | -2 | 10
Cc1nc(Nc2ccccc2)[nH]c(=O)c1CCC(C)C | 14 | -9 | 10 | -3 | -14 | 18
CCC1=NNc2cccc3c(OC)ccc1c23 | 1 | 68* | 14 | -13 | -1 | -2
CCOC(=O)c1c(N)sc(-c2ccccc2)c1C | 2 | -9 | 7 | x | 11 | x
CC1(C)Cc2c(c(-c3ccco3)nc3n[nH]c(N)c23)CO1 | 7 | 52* | 4 | 7 | -10 | 1
CCCn1c(SCC(=O)Nc2ccccc2-c2ccccc2)nnc1-c1ccoc1C | x | x | x | 1 | x | 14
CCc1cccc(C)c1NC(=O)C1=C(C(=O)O)CCCC1 | 1 | 1 | -6 | 2 | -5 | 12
CCOC(=O)c1cccc(Nc2nc(C)cc(C)n2)c1 | 0 | -10 | -3 | 12 | -13 | 10
Cn1c(Cn2cnc3ccccc32)nnc1SCC(=O)CC(=O)Nc1ccccc1 | -2 | -5 | 2 | 0 | 9 | 2
CCN(CC)CCNC(=O)c1cn(C)c2ccc(S(=O)(=O)N(C)C3CCCCC3)cc2c1=O | 8 | 55* | -2 | 6 | -17 | 17
O=C(CN1CCN(c2ccccn2)CC1)Nc1ccc(Oc2ccccc2)cc1 | 8 | -8 | -4 | 58* | -14 | 2
CCCCc1ccc(C2C(C#N)=C(N)SC(N)=C2C#N)s1 | 66* | -15 | -2 | 4 | -4 | 4
CCc1nnc(NC2=NCCC2)s1 | 0 | 1 | -3 | 7 | -23 | 33*
CCCN1CCCc2cc(CN)ccc21 | 46* | -13 | 6 | 5 | 17 | 5
CCN(CC)c1cnn(C/C(=N\OC)c2ccc(Cl)cc2)c(=O)c1Br | 4 | -13 | -6 | -8 | -8 | 24
O=c1c2c(nc3n1CCCCC3)sc1c(O)c(Br)ccc12 | 10 | -4 | -5 | 7 | -5 | 54*
Cn1c(SCC2CCCCC2)nnc1-c1ccncc1 | x | x | x | 2 | x | 1
SMILES | Rev-RRE block | PLK1 kinase inh | EphB4 antag | PostGolgi yeast | PLK1 PBD inh | PostGolgi ctrl
CCOc1cc(CNc2ccc3c(c2)CCC3)ccc1OC | 4 | -12 | 9 | -3 | 2 | 18
Cc1ccc(-n2ncc3c(N4CCCC4)ncnc32)c(C)c1 | 2 | 0 | 7 | 0 | -5 | 33*
COc1ccccc1S(=O)(=O)Cc1ccc(C(=O)N2CCN(c3ccc(C)cc3)C(C)C2)o1 (centres undefined) | x | x | x | 3 | x | 10
Cc1cc(NC(=O)CSc2nc3sc(C)c(C)c3c(=O)n2C2CCCC2)no1 | -6 | -12 | -8 | 5 | 0 | 2
COc1cc(N2CCCC2)c(OC)cc1/C=C(/C#N)c1ccc(Br)cc1 | 114*[fluorescence artefact?] | -24 | -12 | -2 | -137 | 6
O=C(CCN1C(=O)C2C3C=CC(C4CC34)C2C1=O)Oc1cccc2cccnc12 (centres undefined) | 7 | -11 | -2 | 3 | -8 | 6
CCCOC(=O)C(C)n1cnc2sc(C)c(C)c2c1=O (centres undefined) | 8 | -8 | 16* | 27 | 2 | 2
COc1ccc(-n2nnnc2-c2cn(C)nc2C(F)(F)F)cc1 | 6 | -1 | -4 | 18 | 11 | 5
Cc1cccc(NC(=O)Nc2cc(C)on2)c1 | 6 | -17 | 2 | -2 | -16 | 8
Cc1nn(CCc2nc(-c3ccco3)cs2)c2[nH]c(=O)cc(C(F)(F)F)c12 | x | x | x | 3 | x | 26
O=C(c1ccco1)n1nc(NCc2ccccc2)nc1NCc1ccccc1 | 7 | -12 | 4 | 2 | -20 | 79*
Cc1ccc(N(CC(=O)NC2CCCC2)C(=O)c2c(C)noc2C)cc1C | -2 | -5 | -4 | 6 | -25 | -2
CCCOc1ccccc1N/C(=N/c1nc(C)cc(C)n1)NC(=O)Nc1ccc(Cl)cc1 | 10 | -10 | 2 | -4 | 11 | 0
COc1cc(NS(=O)(=O)c2ccc(C)cc2)c2ncccc2c1 | x | x | x | -1 | x | 36*
CCCN(CCC)c1nc(Cl)nc(NCc2ccco2)n1 | 10 | -12 | 0 | 21 | -6 | 38*
Cc1cc(NC(=O)CSc2nc3cc(Cl)ccc3s2)no1 | 11 | -18 | -2 | -4 | 14 | -1
COc1ccc(-n2nc([N+](=O)[O-])c(=NCCc3ccc(Cl)cc3)n2O)cc1 | 4 | 2 | -3 | 3 | 4 | 40*
CCOC(=O)C1CCN(Cc2cnc(Oc3ccc(Cl)cc3C)s2)CC1 | 9 | -5 | 0 | 49* | 6 | 17
CN(C(=O)Nc1ccc(Cl)cc1Cl)[C@H]1c2cc(Br)ccc2OC[C@H]1CO | 3 | -6 | -4 | 6 | -42 | 81*
Cn1c(CSCc2ccc(F)cc2)nnc1SCC(=O)Nc1nccs1 | 7 | 52* | 3 | 4 | 0 | 1
CCOC(=O)C1CCN(C(=O)CSC2=NCCS2)CC1 | x | x | x | -3 | x | 5
CCOc1cc(/C=C(/C#N)C(=O)Nc2ccc(O)cc2)cc(Br)c1O | 117*[fluorescence artefact?] | -6 | -3 | -3 | -113 | 22

Source: PubChem (several laboratories)
